According to ChEMBL document CHEMBL1129501 (J Med Chem, 1996):

Tests used:
[1] = molecular target: Estrogen receptor (Rattus norvegicus) (UniProt P06211+Q62986)
Phosphodiesterase 1 [2] = molecular target: T1, Phosphodiesterase 1 (Homo sapiens, UniProt P54750+Q01064+Q14123); experiment: Inhibitory activity against calmodulin-dependent Phosphodiesterase was reported.; format: protein assay, Canis lupus familiaris
Procedure, shortened: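 Calmodulin-dependent cAMP phosphodiesterase, 8-[3H]-cAMP substrate. Tritiated AMP converted to adenosine with snake venom 5'-nucleotidase. Nucleosides separated from substrate on Dowex anion exchanger, eluted with 3 mM acetic acid. Basal calmodulin-independent activity measured with 1 mM EGTA. Compounds in DMSO at several concentrations. IC50 against calmodulin-dependent activity, mean of triplicates ± standard error.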

Phosphodiesterase 1 [3] = molecular target: T1, Phosphodiesterase 1; experiment: Antagonistic potency against calmodulin-dependent cyclic AMP phosphodiesterase relative to 4-Iodotamoxifen; format: functional; details: Canis lupus familiaris
Phosphodiesterase 1 [4] = molecular target: T1, Phosphodiesterase 1; experiment: Antagonistic potency against calmodulin-dependent cyclic AMP phosphodiesterase relative to Idoxifene; format: functional; details: Canis lupus familiaris

| Binding affinity [1] | IC50 (Phosphodiesterase 1 [2]) | Relative potency (Phosphodiesterase 1 [3]) | Relative potency (Phosphodiesterase 1 [4]) | SMILES |
| --- | --- | --- | --- | --- |
| 8 | 2300 nM | 1 | – | CC/C(=C(\c1ccc(I)cc1)c1ccc(OCCN(C)C)cc1)c1ccccc1 |
| 1.5 | 200 nM | – | 7.5 | CC/C(=C(\c1ccc(I)cc1)c1ccc(OCCCCCCCCCN2CCCC2)cc1)c1ccccc1 |
| 2 | 300 nM | 7.7 | – | CC/C(=C(\c1ccc(I)cc1)c1ccc(OCCCCCCCCN(C)C)cc1)c1ccccc1 |
| 8 | 800 nM | – | 1.9 | CC/C(=C(\c1ccc(I)cc1)c1ccc(OCCCCCN2CCCC2)cc1)c1ccccc1 |
| 4 | 500 nM | – | 3 | CC/C(=C(\c1ccc(I)cc1)c1ccc(OCCCCCCN2CCCC2)cc1)c1ccccc1 |

More lines, now with the values behind:

| SMILES | Binding affinity [1] | IC50 (Phosphodiesterase 1 [2]) | Relative potency (Phosphodiesterase 1 [3]) | Relative potency (Phosphodiesterase 1 [4]) |
| --- | --- | --- | --- | --- |
| CC/C(=C(\c1ccc(I)cc1)c1ccc(OCCCCCCCCN2CCCC2)cc1)c1ccccc1 | 3.5 | 200 nM | – | 7.5 |
| CC/C(=C(\c1ccc(I)cc1)c1ccc(OCCCCCN(C)C)cc1)c1ccccc1 | 6 | 600 nM | 3.8 | – |
| CC/C(=C(\c1ccc(I)cc1)c1ccc(OCCCCCCCCCCN2CCCC2)cc1)c1ccccc1 | 0.4 | 1600 nM | – | 0.9 |
| CC/C(=C(\c1ccc(I)cc1)c1ccc(OCCCCN2CCCC2)cc1)c1ccccc1 | 9 | 1000 nM | – | 1.5 |
| CC/C(=C(\c1ccc(I)cc1)c1ccc(OCCCN2CCCC2)cc1)c1ccccc1 | 23 | 1100 nM | – | 1.4 |
| CC/C(=C(\c1ccc(I)cc1)c1ccc(OCCCCCCCN2CCCC2)cc1)c1ccccc1 | 3 | 200 nM | – | 7.5 |
| CC/C(=C(\c1ccc(I)cc1)c1ccc(OCCCN(C)C)cc1)c1ccccc1 | 8 | 2000 nM | 1.2 | – |
| CC/C(=C(\c1ccc(I)cc1)c1ccc(OCCCCCCCCCCN(C)C)cc1)c1ccccc1 | 0.4 | 1200 nM | 1.9 | – |
| CC/C(=C(\c1ccc(I)cc1)c1ccc(OCCN2CCCC2)cc1)c1ccccc1 [IDOXIFENE] | – | 1500 nM | – | – |
| CC/C(=C(\c1ccc(I)cc1)c1ccc(OCCCCCCN(C)C)cc1)c1ccccc1 | 8 | 400 nM | 5.8 | – |
| CC/C(=C(\c1ccc(I)cc1)c1ccc(OCCCCN(C)C)cc1)c1ccccc1 | 25 | 2200 nM | 1.1 | – |
